Source: PubChem (several laboratories)
Shown are actives, neighbours in structure and some others; about 2.6% of the full set was active somewhere.
SKN-1 block: C. elegans SKN-1 inhibition; C. elegans VP596 Pgst-4::GFP/RFP ratio, acrylamide-induced, 24 h; inhibition, % at 21.8 µM; 360,000 compounds, 0.49% hits;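 active = interference check ratio from 0.5 to 1.5 plus GFP to RFP signal ratio inhibition reaching or exceeding a fixed threshold, cut at about 30% in these data, passing the limit was not always enough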
Rin1 Abl inh: inhibitors of human Rin1-Abl protein interaction; P00519+Q13671; TR-FRET Rin1/Abl binding, biochemical; inhibition, % at 7.35 µM; 360,000 compounds, 0.4% hits; AID 588664; in the data active = inhibition above about 5%, passing the limit was not always enough
T cell modulator: T cell immune modulation candidate; 330,000 compounds, 0.068% hits; 2C CD8+ T cell-vesicle binding, flow cytometry; active compounds read low; AID 2052; response (vesicle binding), % at 7 µM;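 active = response, share of CD8 T cells binding vesicles, and their 90th percentile fluorescence all below set limits, cut at about 80% in these data, passing the limit was not always enough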;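 note: values below 100% mean blocked vesicle binding to the CD8+ T cells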
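material = purified 2C TCR transgenic mouse naive CD8+ T cells | controls = Unloaded micro-vesicles (low), QL9 vesicles with 0.7% DMSO (high) | detection = cytometric PE anti-B7-1 and Alexa647 anti-CD8 signals after 1% paraformaldehyde fixation | incubation = binding step 1.5 h, 37 °C, antibody labelling 20 min, ice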
Rce1 inhib: yeast Ras-converting enzyme inhibition; Q03530; yeast membranes, quenched prenylated peptide cleavage fluorescence; calls only; 290,000 compounds, 0.27% hits; AID 2563;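 active = fall in fluorescence gain of 50% or more versus controls, with final raw signal at or below 3038400; inconclusive = same 50% fall but final raw signal above 3038400; inactive = fall in fluorescence gain under 50%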;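 note: plate controls were neutral control wells for no effect and wells lacking membranes for full effect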
GRK2 aptamer HTS: inhibitors of human GRK2 displacing RNA aptamer; 330,000 compounds, 0.59% hits; inhibition of aptamer binding, % at 10 µM; bead flow cytometry, FAM-aptamer displacement from GRK2; P25098;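 active = inhibition of aptamer binding above 40%, roughly 3 SD of noise, on plates passing a quality check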;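 note: median bead fluorescence of bound FAM aptamer so fluorescent compounds give negative values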
Myeloid diff 2: myeloid differentiation induction; ER-HoxA9 myeloid progenitors, lysozyme-GFP differentiation, flow cytometry; calls only at 10 µM; 360,000 compounds, 1% hits; AID 624256;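 active = normalized GFP-positive differentiation at or above the plate's own cutoff, the solvent-only control mean plus 3 SD; inconclusive = no clear call, values can overlap the other calls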;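 note: cells exposed to compound for four days before flow analysis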
GRK2 inh confirm: confirmation of human GRK2 inhibitors displacing RNA aptamer; shares compounds with GRK2 aptamer HTS; bead-bound GRK2, FAM-aptamer displacement, flow cytometry; aptamer displacement, % at 10 µM; 2,000 compounds, 4% hits;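 active = aptamer displacement above 40%, near three times the noise of non-fluorescent compounds, on plates passing quality checks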;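 note: negative values mostly reflect intrinsic compound fluorescence rather than true enhancement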
Aptamer quench SP: counter-screen for GRK2 aptamer inhibitors: fluorescent aptamer quenchers | shares compounds with GRK2 aptamer HTS | Carboxyfluorescein RNA aptamer on beads, flow cytometry quenching; active compounds read low | fluorescence response (% of DMSO), % at 10 µM | 2,000 tested, under 10 active | AID 504580;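 active = compounds that quench the bead-bound fluorescent RNA probe, cutting fluorescence to under half of the solvent control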;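 note: counterscreen run without GRK2 so only probe quenching by compound is measured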
GRK2 CP2: human GRK2 inhibition confirmation, cherry pick 2; AID 504782; shares compounds with GRK2 aptamer HTS; inhibition of aptamer binding, % at 10 µM; bead-bound GRK2, FAM-aptamer displacement, flow cytometry; 360 tested, under 10 active;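 active = inhibition of aptamer binding above 40%, about triple the noise seen with nonglowing compounds, on plates passing quality control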;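 note: negative values mostly come from compounds that fluoresce themselves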
FAM quench CP2: quenches fluorescent RNA aptamer, GRK2 hit artifact; shares compounds with GRK2 aptamer HTS; carboxyfluorescein RNA aptamer beads, flow cytometry quenching; active compounds read low; fluorescence response vs DMSO, % at 10 µM; 360 tested, under 10 active; AID 588494;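 active = response vs DMSO under 50%, meaning signal dropped by over half, treated as fluorescence quencher; inconclusive = no clear call, values can overlap the other calls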;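 note: labelled aptamer on streptavidin beads without GRK2 as a quench counter-screen; 100% = bead fluorescence of DMSO wells and lower means quenching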
An asterisk follows results filed as active; i = inactive; u = inconclusive; x = no result given; + = active, no number.

SMILES	SKN-1 block	Rin1 Abl inh	T cell modulator	Rce1 inhib	GRK2 aptamer HTS	Myeloid diff 2	GRK2 inh confirm	Aptamer quench SP	others
Cc1ccnc(NC(=O)COC(=O)c2ccc(F)cc2F)n1	3	-2	145	i	24	i	6	95
COC(=O)c1cc2c(s1)-c1ccc(OC)cc1CC2	20	-2	964	i	0	i	x	x
COc1ccc(/C=N/Nc2ncc(Br)cn2)c(OC)c1	-12	-1	548	i	45*	i	25	99
Cc1ccc(CNC(=O)C2CCCN(S(=O)(=O)c3ccc(-n4cnnn4)cc3)C2)cc1 (centres undefined)	20	2	114	i	1	i	-1	92
CCN1CCN(CCCOc2ccc(-c3ccccc3)cc2)CC1	x	x	351	i	30	x	-8	104
Cc1cc(NC(=O)CCCn2nc(C)c([N+](=O)[O-])c2C)no1	-8	-3	474	i	51*	i	0	98
COc1ccc(C(=O)Nc2cccc(-c3ccc(N4CCOCC4)nn3)c2)cc1	2	-1	227	i	1	i	4	102
Cc1ccc(S(=O)(=O)NCCOC(=O)Nc2sc(=S)n(C)c2C)cc1	7	0	668	i	96*	i	-5	102
CCc1ccc(NC(=O)COC(=O)/C=C/c2ccco2)cc1	2	4	557	x	70*	i	19	97
CCN=C(NS(=O)(=O)c1ccc(Br)cc1)c1ccc(Cl)cc1	4	3	133	i	4	i	x	x
O=C(c1cc(-c2ccncc2)nc2ccc(Br)cc12)N1CCN(c2ccccn2)CC1	25	-2	220	i	93*	i	-5	98
C=CCn1c(SC(CCO)C(=O)NCc2ccco2)nc2sc3c(c2c1=O)CCC3 (centres undefined)	-9	2	381	i	1	i	x	x	GRK2 CP2=13;FAM quench CP2=101
O=c1c2ccccc2nc2n1CCc1c-2[nH]c2ccccc12	2	-1	378	x	19	i	3	95
CC(C)(C)NC(=O)COc1ccc(S(=O)(=O)N2CCCC2)cc1	4	0	150	i	13	i	x	x
Cc1ccc[n+](CC(=O)c2ccc(Br)cc2)c1	14	-2	243	i	75*	i	-1	94
CC1(C(=O)NS(=O)(=O)c2cccc(F)c2)CCN1C(=O)CCC1CCCC1 (centres undefined)	-1	-4	x	x	x	i	x	x
COc1cc(/C=C/C(=O)Nc2ccc3nc4n(c(=O)c3c2)CCCC4)cc(OC)c1OC	-6	-1	173	i	92*	i	1	99
COc1ccc(C2=NO[C@@H]3C(=O)N(c4c(C)cccc4C)C(=O)[C@H]23)cc1OC	27	-4	457	i	1	i	x	x	GRK2 CP2=9;FAM quench CP2=100
CC(C)n1c(SCC(=O)Nc2ccc(N3CCOCC3)cc2)nnc1-c1ccco1	7	6	646	i	0	i	x	x
O=C(OCc1cn([C@@H]2CN(C(=O)c3cccs3)[C@@H](c3ccccc3)C[C@H]2O)nn1)c1ccccc1	15	-4	x	x	x	i	x	x
O=[N+]([O-])c1cccc2c(S(=O)(=O)N3CCOCC3)cccc12	8	-1	273	x	89*	i	14	100
O=C(O)CCNc1cc(N2CCN(C(=O)c3ccco3)CC2)c2noc3c2c1C(=O)c1ccccc1-3	42	-13	242	i	83*	i	-1	94
Cc1ccnc(NS(=O)(=O)c2ccc(NC(=O)C3C4C=CC(C4)C3C(=O)O)cc2)n1 (centres undefined)	4	-1	268	i	33	i	x	x
Cc1ccccc1NC(=O)CN1C(=O)N/C(=C\c2ccc(N3CCOCC3)c(F)c2)C1=O	5	2	288	i	1	i	-1	98
Cc1sc(NC(=O)c2ccco2)c(C(c2cccnc2)N2CCN(CCO)CC2)c1C (centres undefined)	5	6	370	i	0	i	x	x
SMILES	SKN-1 block	Rin1 Abl inh	T cell modulator	Rce1 inhib	GRK2 aptamer HTS	Myeloid diff 2	GRK2 inh confirm	Aptamer quench SP	others
O=C(COC(=O)c1cccc(OC(F)F)c1)Nc1ncccn1	5	5	286	x	39	i	10	96
Cc1cccc(-n2ccc(=O)c(C(=O)Nc3ccc(S(=O)(=O)Nc4nccc(C)n4)cc3)n2)c1	15	-1	406	i	94*	i	1	99
O=[N+]([O-])c1ccc(N2CCN(c3ccc(Cl)nn3)CC2)cc1NC1CC1	-9	1	257	i	64*	i	-1	99
COc1cccc(-n2c(=O)c3c(C)c(C(=O)N(C)C)sc3n(CC(=O)NCC3CCCO3)c2=O)c1 (centres undefined)	10	-1	150	x	0	i	x	x
O=C(Nc1ccc(Cl)cc1)N[C@H]1CC[C@H](CCn2cc(-c3ccccc3F)nn2)O[C@@H]1CO	-5	x	x	x	x	i	x	x
CC(=O)N(c1ccccc1)c1ccc([N+](=O)[O-])cc1[N+](=O)[O-]	0	-4	303	i	1	+	x	x	GRK2 CP2=-17;FAM quench CP2=100
COc1cccc(NC(=O)C(OC(=O)c2ccccc2NS(=O)(=O)c2cccs2)c2ccccc2)c1 (centres undefined)	1	2	167	i	100*	i	-1	100
COc1ccc(-c2noc(N3CCC(C(=O)Nc4ccc(OC)c(OC)c4)CC3)n2)cc1	0	2	595	i	83*	u	0	100
O=C(O)C1C2C=CC(C3CC23)C1C(=O)O (centres undefined)	0	-2	534	i	18	i	x	x	GRK2 CP2=6;FAM quench CP2=101
CCCc1nnc(NC(=O)CCS(=O)(=O)c2ccccc2)s1	-7	3	188	x	13	u	18	99
O=C(C1CCCC1)N1CCN(S(=O)(=O)c2cccc(Cl)c2Cl)CC1	-9	2	258	i	68*	i	1	98
CC1CCN(C(C(=O)Nc2ccc3c(c2)OCO3)c2ccccc2)CC1 (centres undefined)	1	0	280	i	43*	i	-1	102
COc1ccc(C(=O)NCCc2ccc(C(F)(F)F)cc2)cc1S(=O)(=O)N1CCOCC1	-15	3	214	x	1	i	x	x
O=C(CSc1nc2ccccc2[nH]1)N1CCN(c2ccccc2)CC1	9	-3	292	i	0	i	x	x
O=Cc1ccc(OCC(=O)Nc2ccccc2-c2ccccc2)cc1	0	3	i	i	61*	i	-5	130
COc1cccc(-n2c(=O)c3sccc3n(CC(=O)NCC3CCCO3)c2=O)c1 (centres undefined)	2	1	287	i	2	i	x	x
COc1cc(/C=N/n2cc(-c3ccccc3)[nH]c2=S)cc(OC)c1O	1	-4	184	i	0	i	x	x
